Tests used:
hKV7.2/3 = hKV7.2/3 (Homo sapiens, UniProt O43525+O43526); assay: Two-electrode voltage clamp, hKV7.2/3 in Xenopus oocytes; format: cell-based; conditions: for effect on maximal conductance GMAX (in words) / shift of V50 (in words): 10 µM and 100 µM
How it was run: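 hKV7.2 and hKV7.3 cRNA (2.5 ng each) were coinjected into Xenopus oocytes, held 2–4 d at 8°C or 16°C, and clamped with two electrodes at rt in HEPES saline, pH 7.4. Holding −80 mV; 2-s steps from −100 to +50 mV in 10-mV increments; tail −30 mV. Boltzmann G(V) fits per oocyte gave ΔV50 and GMAX change. A Hill fit across concentrations gave EC50. Current fold increase was taken per test voltage; mean ± SEM.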

[1] = target: hKV7.2_W236L/hKV7.3_W265L (Homo sapiens, UniProt O43525+O43526, A315T/W236L/W265L); assay: Two-electrode voltage clamp, tryptophan mutant heteromer; format: cell-based; conditions: 3 µM
How it was run: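 Human KV7 cRNA (2.5–50 ng per oocyte; mutants made by site-directed mutagenesis) was injected into Xenopus oocytes, which were kept 2–4 d at 8°C or 16°C. Two-electrode clamp was run at rt in 88 mM NaCl/1 mM KCl/15 mM HEPES saline, pH 7.4. Holding −80 mV; 2-s steps from −100 to +50 mV; tail −30 mV. Tail-current Boltzmann G(V) fits used a shared slope, giving per-oocyte ΔV50 and GMAX change; mean ± SEM.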

hKV7.1 = hKV7.1 (Homo sapiens, UniProt P51787); conditions: ref Schenzer et al., 2005; cited from earlier work
Chain of hKV7.1 (P51787 whole entry): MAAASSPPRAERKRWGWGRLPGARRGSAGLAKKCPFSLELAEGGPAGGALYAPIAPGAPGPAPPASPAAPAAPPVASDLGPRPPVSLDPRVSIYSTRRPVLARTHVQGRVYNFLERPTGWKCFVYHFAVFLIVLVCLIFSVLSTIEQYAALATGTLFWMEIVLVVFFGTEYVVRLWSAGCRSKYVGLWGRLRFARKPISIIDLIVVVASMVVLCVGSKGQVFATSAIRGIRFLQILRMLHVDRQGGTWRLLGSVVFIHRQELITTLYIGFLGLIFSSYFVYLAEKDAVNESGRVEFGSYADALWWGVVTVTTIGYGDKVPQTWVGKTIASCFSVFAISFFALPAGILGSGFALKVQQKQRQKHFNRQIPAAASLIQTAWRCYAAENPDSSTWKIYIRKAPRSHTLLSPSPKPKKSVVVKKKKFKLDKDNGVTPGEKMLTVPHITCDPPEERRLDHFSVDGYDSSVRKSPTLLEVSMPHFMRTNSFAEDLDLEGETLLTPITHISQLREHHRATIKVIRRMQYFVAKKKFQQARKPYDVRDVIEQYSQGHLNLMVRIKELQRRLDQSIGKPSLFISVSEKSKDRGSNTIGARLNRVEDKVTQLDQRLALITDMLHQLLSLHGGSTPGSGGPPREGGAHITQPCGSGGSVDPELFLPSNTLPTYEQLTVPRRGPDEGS

[2] = 10 µM, analogues compared with ARA-S

CCCCC/C=C\C/C=C\C/C=C\C/C=C\CCCC(=O)N[C@H](CO)C(=O)O (single isomer, unassigned) [D enantiomer of ARA-S, N-arachidonoyl-D-serine]
effect on GMAX (in words) (hKV7.2/3; [2]): comparable
effect on V50 (in words) (hKV7.2/3; [2]): comparable

CCCCC/C=C\C/C=C\C/C=C\C/C=C\CCCC(=O)OC(CO)CO [2-AG, 2-arachidonoylglycerol]
effect on maximal conductance GMAX (in words) (hKV7.2/3): no effect
shift of V50 (in words) (hKV7.2/3): no effect

CCCCC/C=C\C/C=C\C/C=C\C/C=C\CCCC(=O)NCCO [AEA, N-arachidonoylethanolamine]
effect on maximal conductance GMAX (in words) (hKV7.2/3): no effect
shift of V50 (in words) (hKV7.2/3): no effect

CCOC(=O)Nc1ccc(NCc2ccc(F)cc2)cc1N [retigabine]
current fold increase at −60 mV (hKV7.2/3; 1 µM alone): three- to fourfold
increase in GMAX (hKV7.2/3; 1 µM alone): did not affect
shift in V50 (ΔV50) (hKV7.2/3; 1 µM alone): −8.1 ± 0.7 mV
ΔV50:MAX (maximal shift in V50) (hKV7.2/3; from concentration-response curve): −35 mV
sensitivity (shift in V50) [1]: insensitive
sensitivity of the channel (hKV7.1): insensitive
